The species named for assay [1] is Rattus norvegicus. Briefly: Relative potency in the rat discriminative stimulus assay, expressed as mg of PCP (= 1.0 mg of compound). The class given is functional. Summed up: (§1)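 Male Fischer-derived CDF rats trained to discriminate PCP (3.0 mg/kg ip, 30 min before session) from saline in a two-choice, discrete-trial avoidance task. In tests, generalization counted if the group averaged ≥90% of 20 trials on the PCP lever. Relative potency versus PCP derived by standard bioassay statistics.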

Assay [2] is filed under the species Rattus norvegicus. The assay is described as follows: Inhibitory concentration for [3H]PCP binding to rat brain homogenate relative to PCP. Summed up: (§2)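 Freshly prepared rat brain homogenate aliquots incubated 45 min at 4 °C with 7.0 nM [3H]PCP; bound radioligand measured by filtration. Displacement curve for each analogue fitted visually from a log-probit plot to give IC50. PCP run as standard in each assay, and each analogue's IC50 compared with it.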

The species named for assay [3] is Rattus norvegicus. The assay is described as follows: Ability to displace 7.0 nM [3H]PCP binding to rat brain homogenate relative to PCP (IC50= 270 nM). The essentials: as §2
The test system of assay [4] is Rattus norvegicus. Briefly: Relative potency in the rat discriminative stimulus assay, expressed as mg of PCP (= 1.0 mg of compound); Did not generalize to PCP, No activity seen at doses of <=56 mg/Kg. The class given is functional, organism-based. The essentials: as §1
For assay [5], the species on record is Rattus norvegicus. Briefly: Ability to displace 7.0 nM [3H]-PCP binding to rat brain homogenate relative to PCP. Summed up:
as §2

In assay [6] the test system is Rattus norvegicus. Briefly: Relative potency in the rat discriminative stimulus assay, expressed as mg of PCP (= 1.0 mg of compound); Did not generalize to PCP, Tonic seizures was observed at 56 mg/Kg. The class given is functional, organism-based. Summed up: as §1
The test system of assay [7] is Rattus norvegicus. Briefly: Relative potency in the rat discriminative stimulus assay, expressed as mg of PCP (= 1.0 mg of compound); Did not generalize to PCP, Produced CNS depression at 56 mg/Kg. Format: functional, organism-based.

The values below come from ChEMBL document CHEMBL1121756, “Structure-activity relationships of the cycloalkyl ring of phencyclidine” (J Med Chem, 1981).

The source made the active and inactive calls. The calls are words filed in the database; no cut-off is given here.

Usually IC50 stands for the point on the concentration scale where inhibition reaches its midpoint.

On to `Cl.c1ccc(C2(N3CCCCC3)CCCCC2)cc1` [PHENCYCLIDINE HYDROCHLORIDE], for which the Relative potency in the assay listed under Rattus norvegicus [1] and in the assay listed under Rattus norvegicus [3] was 1 throughout. Moreover, in the assay listed under Rattus norvegicus [2], the IC50 was 270 nM.
As for `c1ccc(C2(N3CCCCC3)CC2)cc1`, the Relative potency entry with Rattus norvegicus [4] is “inactive”. In the assay listed under Rattus norvegicus [5], this molecule had a Relative potency of 0.07.
Take `Cl.c1ccc(C2(N3CCCCC3)CCCCCC2)cc1`: the figures for the Relative potency in the assay filed under Rattus norvegicus [1] and in the assay listed under Rattus norvegicus [5] were 0.06 and 0.23, respectively.
As for `c1ccc(C2(N3CCCCC3)CCCCCCC2)cc1`, in the assay filed under Rattus norvegicus [5], the Relative potency is 0.72. Moreover, the Relative potency result in the assay on Rattus norvegicus [6] is “inactive”.
As for `Cl.c1ccc(C2(N3CCCCC3)CCCC2)cc1`, the Relative potency in the assay listed under Rattus norvegicus [1] worked out at 0.37; in the assay listed under Rattus norvegicus [5] it was 0.12.
With `c1ccc(CN2CCCCC2)cc1`, the Relative potency in the assay filed under Rattus norvegicus [5] came out at 0.02. The Relative potency entry in the assay with Rattus norvegicus [7] is “inactive”.
As for `Cl.c1ccc(C2(N3CCCCC3)CCC2)cc1`, the figures for the Relative potency in the assay filed under Rattus norvegicus [1] and in the assay listed under Rattus norvegicus [5] were 0.19 and 0.08, respectively.
